TRPC6 activator: activates the mouse TRPC6 cation channel; HEK293-TRPC6 membrane potential dye fluorescence; stronger effect = higher value; B-score at 10 µM; actives 0.13% (n = 310,000); AID 2550; Q61143;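 active = B-score of the integrated fluorescence ratio above library mean plus 3 SD, and starting fluorescence ratio within library mean plus 5 SD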;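 also: higher score means more depolarization so channel activation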
TRPC4 block: TRPC4 (mouse) channel inhibition; HEK293 TRPC4beta/mu-opioid, DAMGO-evoked Fluo4 calcium flux; stronger effect = lower value; B-score at 10 µM; actives 0.39% (n = 300,000); AID 2247;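 active = B-score over 3 SD under the library average, no early fluorescence shift, positive overall ratio signal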
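Material: HEK293 cells with stable TRPC4beta plus mu-opioid receptor expression / Probe or stimulus: DAMGO in two steps, submaximal then maximal / Compound: single concentration per test compound / Technique: kinetic Fluo4 fluorescence imaging of calcium influx / Read-out: per-well B score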
TRPC4 potent: TRPC4 (mouse) allosteric potentiation | Q9QUQ5 | B-score at 10 µM | AID 2227 | HEK293 TRPC4beta/mu-opioid, DAMGO EC20, Fluo-4 Ca2+ flux; stronger effect = higher value | actives 0.42% (n = 310,000);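 active = B-score of calcium response area above 5 SD of library B-scores, with initial fluorescence ratio within 5 SD of library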;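 also: B-score of integrated fluorescence ratio over time as area under calcium response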
TRPC6 inhibitor: inhibitors of mouse TRPC6 channel | actives 1.1% (n = 310,000) | HEK293-TRPC6, membrane potential dye, ACh-evoked depolarization; stronger effect = lower value | B-score at 10 µM | Q61143 | AID 2553;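 active = B-score under library mean minus 3 SD, initial fluorescence not abnormally high, positive integrated signal ratio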;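 also: B-score derived from integrated fluorescence ratio over the kinetic read; more negative B-score means stronger inhibition of depolarization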
TRPC4 act: activators of mouse TRPC4 channel. Q9QUQ5. HEK293 TRPC4beta/mu-opioid, Fluo4 calcium fluorescence; stronger effect = higher value. B-score at 10 µM. actives 0.49% (n = 310,000). AID 2237;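 active = B-score above 5 SD of library B-scores, and initial fluorescence ratio not above library mean plus 5 SD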;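 also: positive B-score marks a calcium rise read as TRPC4 activation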
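System: HEK293 cells stably co-expressing mouse TRPC4beta and mu-opioid receptor; Schedule: Fluo4 dye loading 45 min at room temperature, 110 s recording; Detection: Fluo4 fluorescence, kinetic; Evaluation: B-scored integrated calcium fluorescence ratio; Controls: buffer (low) and maximal DAMGO (high).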
Kir21 block: Kir2.1 (mouse) channel inhibition; B-score at 10 µM; actives 0.85% (n = 310,000); HEK293-Kir2.1, FluxOR thallium flux fluorescence; stronger effect = lower value; P35561;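 active = fluorescence ratio B-score at or below minus 3 SD of library scores, with starting-brightness B-score within 2 SD, cut at about -4.2 in these data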;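 also: channel flux triggered by added potassium and thallium sulfate stimulus; B-score of peak minus minimum fluorescence over baseline after thallium stimulus; more negative B-score means stronger Kir2.1 block with less thallium influx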
Target sequence (P35561 whole entry, looked up): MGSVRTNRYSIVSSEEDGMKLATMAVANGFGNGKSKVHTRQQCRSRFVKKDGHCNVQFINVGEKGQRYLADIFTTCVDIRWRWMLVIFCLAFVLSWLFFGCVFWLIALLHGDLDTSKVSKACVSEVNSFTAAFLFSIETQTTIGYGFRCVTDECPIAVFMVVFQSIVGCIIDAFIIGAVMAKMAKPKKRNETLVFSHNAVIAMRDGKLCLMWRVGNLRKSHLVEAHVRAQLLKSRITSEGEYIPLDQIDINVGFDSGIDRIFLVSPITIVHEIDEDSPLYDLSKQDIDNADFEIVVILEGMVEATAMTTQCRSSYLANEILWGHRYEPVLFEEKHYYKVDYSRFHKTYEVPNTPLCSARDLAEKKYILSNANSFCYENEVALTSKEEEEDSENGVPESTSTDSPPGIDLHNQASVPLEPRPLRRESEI
TRPC4 spec 2: mouse TRPC4 off-target activity of TRPC6 inhibitors, second screen; AID 2776; actives 42% (n = 920); shares compounds with TRPC6 inhibitor; inhibition, % at 10 µM; HEK293 TRPC4/MOR, membrane potential dye fluorescence; channel activated by saturating DAMGO dose;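 active = compounds whose fluorescence signal differed from control wells by over 3 SD, either direction, in both duplicate plates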
TRPC4 spec: tests whether TRPC6 inhibitors also affect mouse TRPC4; AID 2777; actives 61% (n = 920); shares compounds with TRPC6 inhibitor; activity change, negative = inhibition, % at 10 µM; HEK293 TRPC4/mu-opioid, membrane potential fluorescence;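 active = rise or fall in signal beyond 3 SD of buffer-only wells in both replicate plates, either sign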;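 also: integrated kinetic ratio of fluorescence range over baseline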
HEK293 MPD ctr 2-1: second check of TRPC6 inhibitor effects in parental HEK293 cells. shares compounds with TRPC6 inhibitor. parental HEK293 membrane potential dye fluorescence; maximal acetylcholine challenge after compound addition. signal change vs control, % at 10 µM. actives 31% (n = 920);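 active = membrane potential signal moving either way by over 3 SD of the maximum-effect control, in both duplicate plates, meaning non-specific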
HEK293 MPD ctr-1: parental HEK293 nonspecific activity of TRPC6 inhibitors; shares compounds with TRPC6 inhibitor; parental HEK293 membrane potential dye fluorescence; membrane potential signal change, % at 10 µM; actives 60% (n = 920); AID 2780;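 active = membrane potential signal shifting up or down by more than 3 SD of buffer-only wells, on both duplicate plates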
HEK293 MPD ctr-2: checks TRPC6 modulator effects in parental HEK293 cells; AID 488924; membrane potential signal change, % at 10 µM; membrane potential dye fluorescence; shares compounds with TRPC6 inhibitor; actives 51% (n = 2,400);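 active = membrane potential signal moves up or down beyond 5 SD from buffer-only wells, on both duplicate plates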
HEK293 MPD ctr 2-2: second counter-screen for TRPC6 modulators: effect in parental HEK293 cells; shares compounds with TRPC6 inhibitor; membrane potential dye fluorescence; after compound, maximal acetylcholine stimulation; inhibition, % at 10 µM; actives 14% (n = 2,400); AID 488926;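 active = membrane potential signal drops by more than 5 SD from the mean control signal, in both duplicate plates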;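 also: plate controls were acetylcholine ECmax control wells for no effect and buffer only wells for full effect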
TRPC4/MOR mod: tests whether TRPC6 modulators also affect mouse TRPC4; AID 488927; actives 69% (n = 2,400); percent change from control (negative = decrease, positive = increase), % at 10 µM; shares compounds with TRPC6 inhibitor; HEK293 TRPC4/mu-opioid, membrane potential fluorescence;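 active = membrane potential signal moved up or down beyond 5 SD of buffer control wells, in both duplicate plates, actives on both sides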;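 also: plate controls were assay buffer wells for no effect and DAMGO maximal-effect wells for full effect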
TRPC4 ctr inh 2: mouse TRPC4 off-target activity of TRPC6 modulators, second screen. shares compounds with TRPC6 inhibitor. HEK293 TRPC4/mu-opioid, membrane potential dye fluorescence; stimulated with maximal-effect DAMGO. actives 55% (n = 2,400). inhibition, % at 10 µM;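 active = drop in membrane potential signal beyond 5 SD of the control wells in both duplicate plates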;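 also: TRPC4 counter screen for TRPC6 hits run under conditions tuned for TRPC6 not TRPC4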
TRPC6 inh conf: mouse TRPC6 inhibitor confirmation; inhibition, % at 10 µM; HEK293-TRPC6, membrane potential dye, ACh-evoked depolarization; shares compounds with TRPC6 inhibitor; AID 488960; actives 43% (n = 3,300);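 active = fluorescence ratio falls more than 5 SD below the full-stimulation control mean, in both duplicate runs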;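 also: integrated fluorescence ratio of peak minus minimum over baseline after agonist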
TRPC6 act confirm: confirmation of mouse TRPC6 activators | shares compounds with TRPC6 inhibitor | HEK293-TRPC6 membrane potential dye fluorescence, FDSS | activation, % at 10 µM | actives 11% (n = 2,800);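 active = ratio signal rise beyond 5 SD above unstimulated control wells' mean, seen in both duplicate runs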;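 also: plate controls were buffer EC0 wells for no effect and acetylcholine ECmax response for full effect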
The depositor's hits bear a star; i = inactive; / = no result shown. Shown are actives, neighbours in structure and some others; about 2.9% of the full set was active somewhere.

SMILES	TRPC6 activator	TRPC4 block	TRPC4 potent	TRPC6 inhibitor	TRPC4 act	Kir21 block	HEK293 MPD ctr-2	HEK293 MPD ctr 2-2	TRPC4/MOR mod	TRPC4 ctr inh 2	TRPC6 inh conf	TRPC6 act confirm	others
CC(C)CCN(Cc1ccco1)S(=O)(=O)c1ccc(-c2ccc(=O)[nH]n2)s1	i	i	i	i	i	0.29	/	/	/	/	/	/
CCN(CC)CCNC(=O)c1ccc(NC(=O)c2ccc3c(c2)CCC3)cc1	12*	i	i	-9.5*	i	1	217%*	i	29%*	i	69%*	160%*
C=CCOc1ccc(Br)cc1CNC(C)(C)C	i	i	i	-6.1*	i	-2.6	214%*	98%*	52%*	100%*	80%*	/
Cc1cc2c(s1)Nc1ccccc1N=C2N1CCN(C)CC1	i	i	i	-6*	i	-2.1	i	i	i	i	58%*	i
CCOc1ccccc1C(=O)N1CCN(c2ccc(C(F)(F)F)cn2)CC1	i	i	i	i	i	-0.98	/	/	/	/	/	/
CC(C)(C)NC(=O)Cn1nnc(-c2ccccc2NC(=O)c2cnccn2)n1	13*	i	i	-7.1*	i	-0.7	i	i	20%*	i	i	72%*
CCN1CCN(c2nc3c(C)cccn3c(=O)c2/C=C(\C#N)C(=O)NCCOC)CC1	i	i	i	-5.5*	i	-0.01	-278%*	i	-52%*	i	i	i
Fc1cccc(NCCc2c[nH]c3ccccc23)n1	i	i	i	i	i	0.99	/	/	/	/	/	/
O=C(NCc1ccco1)c1cc2cc3ccc(Cl)cc3nc2o1	i	i	i	i	i	-0.69	/	/	/	/	/	/
CCOC(=O)c1c(C)n(-c2ccc(C)cc2)c2ccc(O)c(CN(C)C)c12	i	i	i	-5.7*	i	-3.4	-96%*	i	-18%*	62%*	51%*	i
Cc1cc(C)n(-c2nc(NCCN(C)C)c3c4c(sc3n2)CCCC4)n1	i	i	i	i	i	-3.6	/	/	/	/	/	/
COc1cc(-c2nc(CN3CCN(C(=O)c4ccco4)CC3)c(C)o2)ccc1F	12*	i	i	-6.3*	i	-1.5	i	i	12%*	i	62%*	139%*
COc1ccccc1NC(=O)CCc1nnc2ccc(N3CCC4(CC3)OCCO4)nn12	i	i	i	i	i	0	/	/	/	/	/	/
CCOC(=O)CC(NC(=O)c1cc2cccc(OC)c2oc1=O)c1cccc([N+](=O)[O-])c1 (stereo not drawn)	i	i	i	i	i	0.3	/	/	/	/	/	/
O=C(COc1ccccc1)NCC(c1ccco1)N1CCN(c2ccccc2F)CC1 (stereo not drawn)	i	i	i	-5.9*	i	1.2	141%*	i	32%*	46%*	64%*	/
CCCc1n(CC)c2ccccc2[n+]1CC(O)COC1CCCCC1 (stereo not drawn)	i	i	i	i	i	-1.4	/	/	/	/	/	/
O=C1c2ccccc2C(=O)c2c(Nc3ccc(CCO)cc3)ccc(O)c21	i	i	i	-5.2*	i	0.03	i	i	-9.0%*	42%*	i	i
CCC(C)c1ccccc1OCCCNC1CCCC1 (stereo not drawn)	i	i	i	-5*	i	-5.9*	232%*	i	58%*	58%*	44%*	/
Cc1c2c(n3c(nc4ccccc43)c1C#N)N(CCN(C)C)CC2	i	i	i	-11*	i	-0.58	-324%*	95%*	-60%*	71%*	70%*	i
CCC(CC)C(=O)Nc1nnc(S(=O)(=O)Nc2ccccc2C)s1	i	i	i	i	i	2.1	/	/	/	/	/	/
CCCN(CCC)CCNC(=O)C1CCN(S(=O)(=O)c2cccc3nsnc23)CC1	i	i	i	i	i	0.95	/	/	/	/	/	/
O=[N+]([O-])c1cc(Cl)cc(/C=N/NC(=S)Nc2ccc(S(=O)(=O)N3CCOCC3)cc2)c1O	i	i	26*	-7.6*	i	0	/	/	/	/	i	i	TRPC4 spec 2=57%*;TRPC4 spec=-24%*;HEK293 MPD ctr 2-1=i;HEK293 MPD ctr-1=-274%*
CCCCN(CC)CCNC(=O)c1cc2c(=O)[nH]c3ccc(C)cc3c2s1	i	i	i	-6.3*	i	-0.6	186%*	i	35%*	i	60%*	/
CC(=O)N1CCN(C(c2ccccc2)c2ccccc2)CC1	i	i	i	i	i	-0.06	/	/	/	/	/	/
CCCCn1c2c(c(=N)c3ccccc31)CCC2	i	i	i	-7.2*	i	0.28	/	/	/	/	83%*	i	TRPC4 spec 2=60%*;TRPC4 spec=-29%*;HEK293 MPD ctr 2-1=-20%*;HEK293 MPD ctr-1=-508%*
Cc1ccc(Cn2c(=N)n(CC(O)COc3ccccc3)c3ccccc32)cc1 (stereo not drawn)	i	i	i	-5.9*	72*	-8.5*	i	i	68%*	115%*	46%*	/
